This note sets out measurements from ChEMBL document CHEMBL4425130, “Macrocyclic Prodrugs of a Selective Nonpeptidic Direct Thrombin Inhibitor Display High Permeability, Efficient Bioconversion but Low Bioavailability” (J Med Chem, 2016).

The efflux ratio is the permeability from basolateral to apical divided by that in the opposite direction, in the common usage. For orientation: Papp A→B means the apparent permeability from the apical to the basolateral side of a cell layer. In general, logD refers to lipophilicity at a set pH, counting ionised and neutral species. For orientation: solubility means the concentration that dissolves in the medium under given conditions. High values mean a readily soluble substance, low ones a poorly soluble substance. By Ki is commonly meant a measure of affinity in units of concentration, obtained from inhibition or displacement. A lower Ki goes with higher affinity. What is called IC50 is the midpoint of a concentration-inhibition curve. For orientation: Cmax means the peak of the concentration-time curve. The term AUC denotes the area under the concentration-time curve, a measure of exposure.

A short description of data set [1]: Efflux ratio of apparent permeability across basolateral to apical over apical to basolateral side in human Caco2 cells at 10 uM after 45 to 120 mins by ultraperformance LC/MS/MS method. The note with it: Caco-2.
Data set [2] can be described thus: Apparent permeability across apical to basolateral side in human Caco2 cells at 10 uM after 45 to 120 mins by ultraperformance LC/MS/MS method. Particulars: Caco-2. For orientation: Caco-2 monolayers are a common model of the intestinal barrier.
A short description of data set [3]: Prodrug conversion in human liver microsomes assessed as 3-((3-(2-(2-(Aminomethyl)-5-chlorobenzylamino)-2-oxoethyl)-4-methyl-2-oxo-5,6-dihydropyridin-1(2H)-ylamino)methyl)benzoic acid formation in absence of NADPH. The format is ADME, Microsome. For orientation: Liver microsomes are a subcellular fraction often used to study metabolism.
Another data set in a line: physchem. The note with it: 1-octanol/phosphate buffer, pH 7.4.
Data set [4] can be described thus: Prodrug conversion in rat hepatocytes assessed as esterase-mediated 3-((3-(2-(2-(Aminomethyl)-5-chlorobenzylamino)-2-oxoethyl)-4-methyl-2-oxo-5,6-dihydropyridin-1(2H)-ylamino)methyl)benzoic acid formation at 4 uM after 40 mins by ultraperformance liquid chromatographic method. The format is ADME, cell-based.
Data set [5] can be described thus: Prodrug conversion in human plasma assessed as esterase-mediated metabolite formation after 4 hrs. Format: ADME, cell-free.
Data set [6] can be described thus: Solubility of the compound in phosphate buffer at pH 7.4 at 25 degC after 24 hrs by ultraperformance LC/MS/MS method.
Data set [7] in a line: Prodrug conversion in human liver microsomes assessed as 3-((3-(2-(2-(Aminomethyl)-5-chlorobenzylamino)-2-oxoethyl)-4-methyl-2-oxo-5,6-dihydropyridin-1(2H)-ylamino)methyl)benzoic acid formation in presence of NADPH. Format: ADME, Microsome.
A short description of data set [8]: Inhibition of human tissue factor/F7a using spectrozyme as substrate preincubated for 300 secs followed by substrate addition measured after 40 mins. The essentials:
(§1)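 Human proteases assayed at one substrate concentration with ten inhibitor concentrations at 37 °C, ≤1.3% DMSO, in an enzyme-specific Tris-HCl pH 7.4 buffer. Enzyme and inhibitor preincubated 300 s, then substrate added; absorbance read at 405 nm after 40 min. IC50 converted to Ki by IC50 = Ki(1+S/KM), using KM measured under assay conditions.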

A short description of data set [9]: Intrinsic clearance in Sprague-Dawley rat liver microsomes at 1 umol/L after 7 to 30 mins by LC-MS/MS method. Format: ADME, Microsome. The note with it: read-out: CLH.
Data set [10] is filed under the species Homo sapiens. The data set can be described thus: Selectivity ratio of Ki for human tissue factor/F7a to Ki for human alpha-thrombin.
The target in the next data set is Prothrombin (Homo sapiens, UniProt P00734). The experiment in a line: Inhibition of human alpha-thrombin using S-2366 as substrate after 40 mins.
A further data set has as its target Plasminogen (Homo sapiens, UniProt P00747). The data set can be described thus: Inhibition of human plasmin using S-2366 as substrate preincubated for 300 secs followed by substrate addition measured after 40 mins. The essentials: as §1
Data set [11] concerns the target Thrombin & trypsin (Homo sapiens) (UniProt P00734+P07477+P07478+P35030). The experiment in a line: Selectivity ratio of Ki for human trypsin 1 to Ki for human alpha-thrombin. Format: protein assay.
For data set [12], the species on record is Homo sapiens. The experiment in a line: Selectivity ratio of Ki for human F9a to Ki for human alpha-thrombin.
Another data set has as its target Coagulation factor X (Homo sapiens, UniProt P00742). The data set can be described thus: Inhibition of human F10a using S-2765 as substrate preincubated for 300 secs followed by substrate addition measured after 40 mins. The essentials: as §1
For data set [13], the species on record is Homo sapiens. The experiment in a line: Selectivity ratio of Ki for human plasmin to Ki for human alpha-thrombin.
For data set [14], the species on record is Homo sapiens. The data set can be described thus: Selectivity ratio of Ki for human F10a to Ki for human alpha-thrombin.
For another data set, the target named is Serine protease 1 (Homo sapiens, UniProt P07477). The data set can be described thus: Inhibition of human trypsin 1 using S-2222 as substrate preincubated for 300 secs followed by substrate addition measured after 40 mins. Summed up:
as §1

Data set [15] is filed under the species Homo sapiens. The experiment in a line: Selectivity ratio of Ki for human F11a to Ki for human alpha-thrombin.
The species named for a further data set is Rattus norvegicus. The experiment in a line: Antithrombotic activity in rat caval vein thrombosis model assessed as prevention of venous thrombosis. Format: functional, organism-based.
For another data set, the system named is Plasma. The experiment in a line: Anticoagulant activity in human citrated plasma assessed as concentration required to double activated partial thromboplastin time after 3 mins by coagulation analyser. The note with it: 0.05 h. The format is functional, cell-free.
In another data set the target is Coagulation factor XI (Homo sapiens, UniProt P03951). The data set can be described thus: Inhibition of human F11a using S-2366 as substrate preincubated for 300 secs followed by substrate addition measured after 40 mins. Summed up: as §1
Chain of Coagulation factor XI (P03951 19-387 limits assumed): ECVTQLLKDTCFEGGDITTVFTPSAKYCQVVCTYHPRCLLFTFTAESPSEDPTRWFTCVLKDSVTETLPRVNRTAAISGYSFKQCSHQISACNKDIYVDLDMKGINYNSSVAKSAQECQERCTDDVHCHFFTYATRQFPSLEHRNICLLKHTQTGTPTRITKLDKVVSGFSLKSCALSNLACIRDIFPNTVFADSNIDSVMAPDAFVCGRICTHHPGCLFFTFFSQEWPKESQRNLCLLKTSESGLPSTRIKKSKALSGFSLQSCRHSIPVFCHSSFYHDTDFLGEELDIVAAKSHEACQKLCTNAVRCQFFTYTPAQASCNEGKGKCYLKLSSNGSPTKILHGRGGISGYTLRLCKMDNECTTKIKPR
Chain of Coagulation factor XI (P03951 388-625 limits assumed): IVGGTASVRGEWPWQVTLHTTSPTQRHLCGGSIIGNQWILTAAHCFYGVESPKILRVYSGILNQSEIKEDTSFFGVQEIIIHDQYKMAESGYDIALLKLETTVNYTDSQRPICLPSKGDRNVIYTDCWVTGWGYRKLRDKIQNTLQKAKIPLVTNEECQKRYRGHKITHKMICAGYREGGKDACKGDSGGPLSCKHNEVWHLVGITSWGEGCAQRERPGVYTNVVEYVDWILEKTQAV
A further data set deals with Cytochrome P450 3A4 (Homo sapiens, UniProt P08684). The data set can be described thus: Inhibition of human CYP3A4. The format is ADME.
Chain of Cytochrome P450 3A4 (P08684 whole entry): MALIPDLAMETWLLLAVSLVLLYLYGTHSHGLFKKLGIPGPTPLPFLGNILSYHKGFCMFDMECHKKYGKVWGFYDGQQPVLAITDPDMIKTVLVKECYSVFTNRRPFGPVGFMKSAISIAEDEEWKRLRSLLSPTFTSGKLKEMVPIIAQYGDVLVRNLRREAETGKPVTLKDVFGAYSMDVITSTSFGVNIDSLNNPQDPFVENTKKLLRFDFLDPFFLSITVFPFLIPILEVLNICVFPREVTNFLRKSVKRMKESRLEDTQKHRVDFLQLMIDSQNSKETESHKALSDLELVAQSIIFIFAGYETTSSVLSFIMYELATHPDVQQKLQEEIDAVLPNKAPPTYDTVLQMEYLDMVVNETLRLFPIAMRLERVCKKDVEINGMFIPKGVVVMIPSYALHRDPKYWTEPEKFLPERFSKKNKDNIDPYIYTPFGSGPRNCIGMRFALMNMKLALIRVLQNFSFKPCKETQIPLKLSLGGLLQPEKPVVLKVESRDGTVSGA
Another data set addresses Coagulation factor IX (Homo sapiens, UniProt P00740). The data set can be described thus: Inhibition of human F9a using pefachrome F9a as substrate preincubated for 300 secs followed by substrate addition measured after 40 mins.
Data set [16] in a line: Drug level in rat hepatocytes treated with Methyl 3-(((3-(2-((5-Chloro-2-(((methoxycarbonyl)amino)-methyl)benzyl)amino)-2-oxoethyl)-4-methyl-2-oxo-5,6-dihydropyridin-1(2H)-yl)amino)methyl)benzoate assessed as esterase-mediated compound formation at 4 uM after 40 mins by ultraperformance liquid chromatographic method. The format is ADME, cell-based. The note with it: isolated protein.

Data set [17] in a line: Oral bioavailability in Han Wistar rat assessed as 3-((3-(2-(2-(Aminomethyl)-5-chlorobenzylamino)-2-oxoethyl)-4-methyl-2-oxo-5,6-dihydropyridin-1(2H)-ylamino)methyl)benzoic acid formation at 1 umol/kg administered via gavage by LC-MS/MS method. Format: ADME, organism-based. Particulars: in vivo. The essentials: (§2)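 Male Han Wistar rats, cannulated in the carotid artery for sampling and the jugular vein for i.v. dosing, one week before the study (two days before for intraduodenal dosing). Single doses: 0.5 µmol/kg i.v., or 1 µmol/kg by gavage or intraduodenally. Vehicles were 5% mannitol in water or DMA:TEG:water (1:1:1). Plasma sampled up to 24 h and analysed by LC-MS/MS. Non-compartmental analysis; means of n=3, with F from mean AUCinf.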

Data set [18] can be described thus: Cmax in Han Wistar rat at 1 umol/kg, po administered via gavage by LC-MS/MS method. The format is ADME, organism-based. Also noted: dose 1 umol/kg, route oral. The note with it: in vivo. The essentials: as §2
A short description of data set [19]: Cmax in Han Wistar rat at 1 umol/kg administered intraduodenally by LC-MS/MS method. Particulars: in vivo. Also noted: dose 1 umol/kg, route intraduodenal. The format is ADME. The essentials:
as §2

Data set [20] is described as follows: Prodrug conversion in human hepatocytes assessed as esterase-mediated formaldehyde formation at 4 uM after 40 mins by ultraperformance liquid chromatographic method. The note with it: isolated protein. Format: ADME, cell-based. Summed up:
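Cryopreserved human hepatocytes at 10^6 viable cells/mL, thawed and pre-warmed 10 min at 37 °C. Compound added from CH3CN stock at 4 µM final. Incubated 40 min, then quenched in cold CH3CN, with compound-free incubations as blanks. Metabolites assigned by LC-MS product ion spectra.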

A short description of data set [21]: Apparent terminal half life in Han Wistar rat at 1 umol/kg, po administered via gavage by LC-MS/MS method. Format: ADME, organism-based. The note with it: in vivo, read-out: betat1/2(app) (converted). Summed up: as §2
Data set [22] is described as follows: AUCinfinity in Han Wistar rat assessed as 3-((3-(2-(2-(Aminomethyl)-5-chlorobenzylamino)-2-oxoethyl)-4-methyl-2-oxo-5,6-dihydropyridin-1(2H)-ylamino)methyl)benzoic acid formation at 1 umol/kg, po administered via gavage by LC-MS/MS method. Particulars: in vivo. Also noted: dose 1 umol/kg, time infinity, route oral. Format: ADME, organism-based. Summed up: as §2

Data set [23] in a line: Bioavailability in Han Wistar rat assessed as 3-((3-(2-(2-(Aminomethyl)-5-chlorobenzylamino)-2-oxoethyl)-4-methyl-2-oxo-5,6-dihydropyridin-1(2H)-ylamino)methyl)benzoic acid formation at 1 umol/kg administered intraduodenally by LC-MS/MS method. Format: ADME, organism-based. The note with it: in vivo, other. Summed up:
as §2

A short description of data set [24]: AUCinfinity in Han Wistar rat assessed as 3-((3-(2-(2-(Aminomethyl)-5-chlorobenzylamino)-2-oxoethyl)-4-methyl-2-oxo-5,6-dihydropyridin-1(2H)-ylamino)methyl)benzoic acid formation at 1 umol/kg administered intraduodenally by LC-MS/MS method. The format is ADME. Also noted: dose 1 umol/kg, route intraduodenal, time infinity. The note with it: in vivo, other. Summed up:
as §2

Data set [25] in a line: Apparent terminal half life in Han Wistar rat at 1 umol/kg administered intraduodenally by LC-MS/MS method. The format is ADME. The note with it: in vivo, read-out: betat1/2(app) (converted). The essentials: as §2
For data set [26] the following is noted: rat, isolated protein, 40 min, 4 µM.

The structures appear in SMILES notation. In brackets after ≈: the same amount, converted by molar mass.

Chain of Serine protease 1 (P07477 whole entry): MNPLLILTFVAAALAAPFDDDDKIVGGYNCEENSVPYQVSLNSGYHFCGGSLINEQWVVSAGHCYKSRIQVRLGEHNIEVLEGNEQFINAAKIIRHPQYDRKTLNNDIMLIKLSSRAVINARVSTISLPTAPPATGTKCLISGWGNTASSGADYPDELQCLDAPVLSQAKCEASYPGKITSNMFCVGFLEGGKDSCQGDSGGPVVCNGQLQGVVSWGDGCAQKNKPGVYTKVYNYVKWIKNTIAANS
Chain of Plasminogen (P00747 97-580 limits assumed): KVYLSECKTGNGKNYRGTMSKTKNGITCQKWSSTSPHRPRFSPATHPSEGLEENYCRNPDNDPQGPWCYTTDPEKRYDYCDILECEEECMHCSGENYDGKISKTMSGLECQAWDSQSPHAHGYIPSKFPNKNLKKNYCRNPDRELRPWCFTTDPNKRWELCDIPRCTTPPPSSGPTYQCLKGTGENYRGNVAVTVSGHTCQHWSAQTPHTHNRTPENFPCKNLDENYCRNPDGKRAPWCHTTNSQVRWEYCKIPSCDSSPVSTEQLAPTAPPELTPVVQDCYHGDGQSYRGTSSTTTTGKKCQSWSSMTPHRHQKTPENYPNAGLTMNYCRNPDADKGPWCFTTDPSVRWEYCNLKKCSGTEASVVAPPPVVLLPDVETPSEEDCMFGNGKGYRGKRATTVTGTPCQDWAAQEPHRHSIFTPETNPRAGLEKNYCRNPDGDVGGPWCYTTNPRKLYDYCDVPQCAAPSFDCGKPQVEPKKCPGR
Chain of Plasminogen (P00747 581-810 limits assumed): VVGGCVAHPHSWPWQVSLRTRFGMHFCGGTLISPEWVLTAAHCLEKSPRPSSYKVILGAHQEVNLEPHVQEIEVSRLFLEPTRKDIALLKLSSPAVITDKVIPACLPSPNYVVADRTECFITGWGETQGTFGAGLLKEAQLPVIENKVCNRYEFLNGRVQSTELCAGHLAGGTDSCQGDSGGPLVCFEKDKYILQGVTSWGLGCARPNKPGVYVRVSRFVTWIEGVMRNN
Chain of Coagulation factor X (P00742 41-179 limits assumed): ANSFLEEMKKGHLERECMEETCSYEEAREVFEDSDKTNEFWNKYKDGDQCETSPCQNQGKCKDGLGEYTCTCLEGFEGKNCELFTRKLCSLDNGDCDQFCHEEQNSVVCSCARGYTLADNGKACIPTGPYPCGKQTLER
Chain of Coagulation factor X (P00742 235-488 limits assumed): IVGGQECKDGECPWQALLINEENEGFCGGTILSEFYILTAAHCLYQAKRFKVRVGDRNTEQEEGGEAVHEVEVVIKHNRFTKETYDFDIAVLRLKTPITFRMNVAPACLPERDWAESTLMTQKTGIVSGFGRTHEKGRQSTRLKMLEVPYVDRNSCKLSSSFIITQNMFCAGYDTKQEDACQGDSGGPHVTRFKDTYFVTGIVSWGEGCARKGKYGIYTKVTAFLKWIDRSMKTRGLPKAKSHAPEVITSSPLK
Chain of Coagulation factor IX (P00740 47-191 limits assumed): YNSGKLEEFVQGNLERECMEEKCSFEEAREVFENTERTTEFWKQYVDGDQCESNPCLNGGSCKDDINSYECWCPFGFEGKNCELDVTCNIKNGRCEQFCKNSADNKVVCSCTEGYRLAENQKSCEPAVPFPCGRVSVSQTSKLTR
Chain of Coagulation factor IX (P00740 227-461 limits assumed): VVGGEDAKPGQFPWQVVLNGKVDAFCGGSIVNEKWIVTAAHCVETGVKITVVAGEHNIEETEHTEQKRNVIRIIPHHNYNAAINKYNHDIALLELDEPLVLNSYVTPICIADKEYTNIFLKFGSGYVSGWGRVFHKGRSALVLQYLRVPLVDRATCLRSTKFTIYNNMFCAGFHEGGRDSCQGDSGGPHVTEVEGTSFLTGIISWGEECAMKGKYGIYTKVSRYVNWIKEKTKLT

`CC1=C2CC(=O)NCc3cc(Cl)ccc3CNC(=O)OC(C)OC(=O)c3cccc(c3)CNN(CC1)C2=O` (stereo unspecified): the efflux ratio at 10 µM in data set [1] worked out at 4.8. For the same molecule, in [2], the Papp A→B at 10 µM was 450 nm/s. In addition, the Drug metabolism entry in [3] is “Metabolite_Detected”; in [4], “Metabolite_Detected”; in data set [5], “Metabolite_Notdetected”; in [7] it was “Metabolite_Detected”. In “physchem”, the logD at 3 h stood at 2.6. Also, the concentration in solution in data set [6] (solubility at 24 h) came to 340 µM (≈ 184 µg/mL).
As to `CC1=C(CC(=O)NCc2cc(Cl)ccc2CN)C(=O)N(NCc2ccccc2)CC1`, the Ki in data set [8] was greater than 33 µM; at Prothrombin, 0.0005 µM; on Plasminogen, greater than 19 µM; at Coagulation factor X, greater than 17 µM; at Serine protease 1, greater than 5.4 µM; at Coagulation factor XI, greater than 19 µM. In addition, on Coagulation factor IX, the Ki was greater than 29 µM. Besides, the microsomal CLint at 1 µM in [9] came out at 150 µL/min/mg. Besides, the Ratio Ki (in the data set filed under Homo sapiens [10]; in data set [11]; in the data set listed under Homo sapiens [12]; in the data set listed under Homo sapiens [13]; in the data set filed under Homo sapiens [14]; in the data set listed under Homo sapiens [15]) was greater than 1000 each time. The concentration for half-maximal inhibition (IC50) in the data set filed under Rattus norvegicus is 0.072 µM; with Plasma, 0.68 µM; on Cytochrome P450 3A4, 13 µM.
On to `CC1=C(CC(=O)NCc2cc(Cl)ccc2CNC(=O)OC(C)(C)C)C(=O)N(NCc2cccc(C(=O)O)c2)CC1`, for which the Drug metabolism result in [16] is “Metabolite_Detected”.
In the case of `CC1=C2CC(=O)NCc3cc(Cl)ccc3CNC(=O)OCOC(=O)c3cccc(c3)CNN(CC1)C2=O`, the F worked out at 2.5% in data set [17] and 1.6% in [23]. Besides, the results for the Cmax in [18] and in data set [19] were 0.011 µM and 0.108 µM, respectively. In addition, the Ki was 0.2 µM at Prothrombin and greater than 5.4 µM on Serine protease 1. Also, the efflux ratio at 10 µM in data set [1] amounted to 5.6. The Drug metabolism result is “Metabolite_Detected” in data set [20]; “Metabolite_Detected” in data set [3]; “Metabolite_Detected” in data set [4]; “Metabolite_Notdetected” in [5]; “Metabolite_Detected” in data set [7]. Moreover, the half-life in data set [21] was 67.2 min; in data set [25], 6.6 min. The Papp A→B at 10 µM in [2] stood at 480 nm/s. For the same molecule, the AUC in [22] came to 12.7 nM·h; in data set [24], 8.1 nM·h. The logD at 3 h in “physchem” came to 2.3. In addition, the solubility at 24 h in data set [6] was determined as 120 µM (≈ 63.2 µg/mL).
Regarding `C=O` [FORMALDEHYDE], the Drug metabolism entry in data set [26] is “Metabolite_Detected”.
